Results on 19 molecules are retold here after ChEMBL document CHEMBL1140128 (J Med Chem, 2008).

The target of test [1] is T1, Melanocortin receptor 3 (Mus musculus, UniProt P33033). Nature of the test: Antagonist activity at mouse MC3R expressed in HEK293 cells assessed as effect on MT2 peptide-induced response by CRE/beta-galactosidase reporter gene assay. It counts as functional, cell-based. The following applies: for Kb: read-out: pA2 (converted). The method, boiled down: (§1)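 Mouse MC3R HEK293 stable line carrying transfected CRE/β-galactosidase reporter, 6 h stimulation in IBMX-containing medium. Peptides tested for dose-dependent competitive displacement of MTII agonist at up to 10 μM (footnote: up to 100 μM).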
(In general: A reporter such as luciferase makes a cellular process visible.)

Test [2] concerns the target Melanocortin receptor 3 (Mus musculus) (UniProt P33033). Briefly: Agonist activity at mouse MC3R expressed in HEK293 cells up to 100 uM by CRE/beta-galactosidase reporter gene assay. It counts as functional, cell-based. The method, boiled down: (§2)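 HEK293 cells stably expressing the mouse receptor (G418 selection) were transfected with CRE/β-galactosidase reporter. After 48 h they were stimulated for 6 h with peptide (10^-4–10^-12 M) in DMEM with 0.1 mg/mL BSA and 0.1 mM IBMX. Lysates were read with ONPG substrate at OD405 and normalized to protein (OD595) and to a 10^-4 M forskolin control.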

Test [3] shares this target. Nature of the test: Antagonist activity at mouse MC3R expressed in HEK293 cells assessed as effect on MT2 peptide-induced response up to 100 uM by CRE/beta-galactosidase reporter gene assay. It counts as functional, cell-based. In outline:
as §1

Test [4] shares this target. Nature of the test: Agonist activity at mouse MC3R expressed in HEK293 cells by CRE/beta-galactosidase reporter gene assay relative to Ac-His-DPhe7-Arg-Trp-NH2 peptide. It counts as functional, cell-based. In outline:
as §2

Test [5] deals with Melanocortin receptor 5 (Mus musculus) (UniProt P41149). Nature of the test: Agonist activity at mouse MC5R expressed in HEK293 cells by CRE/beta-galactosidase reporter gene assay relative to Ac-His-DPhe7-Arg-Trp-NH2 peptide. In kind it is functional, cell-based. In outline: as §2
Test [6] concerns the target Melanocyte-stimulating hormone receptor (Mus musculus) (UniProt Q01727). Briefly: Agonist activity at mouse MC1R expressed in HEK293 cells by CRE/beta-galactosidase reporter gene assay relative to Ac-His-DPhe7-Arg-Trp-NH2 peptide. It counts as functional, cell-based. In outline: as §2
Test [7] addresses Melanocortin receptor 4 (Mus musculus) (UniProt P56450). Briefly: Agonist activity at mouse MC4R expressed in HEK293 cells by CRE/beta-galactosidase reporter gene assay relative to Ac-His-DPhe7-Arg-Trp-NH2 peptide. It counts as functional, cell-based. The method, boiled down: as §2
The species entered for test [8] is Mus musculus. Briefly: Selectivity for mouse MC4R over mouse MC1R by CRE/beta-galactosidase reporter gene assay.
The species named for test [9] is Mus musculus. Briefly: Selectivity for mouse MC4R over mouse MC3R by CRE/beta-galactosidase reporter gene assay.
The target in a further test is Melanocortin receptor 5 (Mus musculus, UniProt P41149). Nature of the test: Agonist activity at mouse MC5R expressed in HEK293 cells by CRE/beta-galactosidase reporter gene assay. It counts as functional, cell-based. In outline:
as §2

The target in test [10] is T2, Melanocortin receptor 4 (Mus musculus, UniProt P56450). Briefly: Agonist activity at mouse MC4R expressed in HEK293 cells by CRE/beta-galactosidase reporter gene assay. In kind it is functional, cell-based. The method, boiled down:
as §2

Test [11] has as its target T2, Melanocortin receptor 4. Nature of the test: Antagonist activity at mouse MC4R expressed in HEK293 cells assessed as effect on MT2 peptide-induced response by CRE/beta-galactosidase reporter gene assay. In kind it is functional, cell-based. The following applies: read-out: pA2 (converted).
Test [12] addresses Melanocyte-stimulating hormone receptor (Mus musculus, UniProt Q01727). Nature of the test: Agonist activity at mouse MC1R expressed in HEK293 cells by CRE/beta-galactosidase reporter gene assay. In kind it is functional, cell-based. In outline: (§3)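 HEK293 cells stably expressing the mouse receptor (G418 selection) were transfected with CRE/β-galactosidase reporter. Lysates were read with ONPG substrate at OD405 and normalized to protein (OD595) and to a 10^-4 M forskolin control.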

Test [13] concerns the target T1, Melanocortin receptor 3. Briefly: Agonist activity at mouse MC3R expressed in HEK293 cells by CRE/beta-galactosidase reporter gene assay. In kind it is functional, cell-based. In outline:
as §3

Each structure is given as a SMILES string. pEC50, pKi: −log10 of the molar value. Calls of active or inactive are those of the source. No cut-off for these calls is given here.

Sequence of Melanocortin receptor 4 (Mus musculus) (P56450 whole entry): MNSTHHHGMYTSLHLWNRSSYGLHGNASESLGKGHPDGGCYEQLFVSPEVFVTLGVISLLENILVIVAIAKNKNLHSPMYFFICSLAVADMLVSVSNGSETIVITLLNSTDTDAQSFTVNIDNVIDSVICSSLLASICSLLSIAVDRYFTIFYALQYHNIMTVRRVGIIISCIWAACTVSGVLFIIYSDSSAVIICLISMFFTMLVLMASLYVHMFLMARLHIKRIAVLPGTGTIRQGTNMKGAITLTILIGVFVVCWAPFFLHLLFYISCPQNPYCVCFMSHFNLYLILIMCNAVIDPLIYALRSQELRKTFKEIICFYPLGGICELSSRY
T2 sequence (P56450 whole entry): as above
Sequence of Melanocyte-stimulating hormone receptor (Q01727 whole entry): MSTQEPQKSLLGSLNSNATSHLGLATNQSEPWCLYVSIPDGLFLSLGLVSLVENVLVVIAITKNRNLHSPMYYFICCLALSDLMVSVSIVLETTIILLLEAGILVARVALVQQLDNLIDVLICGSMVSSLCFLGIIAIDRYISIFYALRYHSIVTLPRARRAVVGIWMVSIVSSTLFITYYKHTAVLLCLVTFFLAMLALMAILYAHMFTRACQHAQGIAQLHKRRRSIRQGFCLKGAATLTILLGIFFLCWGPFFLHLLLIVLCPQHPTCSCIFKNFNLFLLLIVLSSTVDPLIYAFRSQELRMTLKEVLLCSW
Sequence of Melanocyte-stimulating hormone receptor (Mus musculus) (Q01727 whole entry, looked up): as the sequence (Q01727 whole entry) above
Sequence of Melanocortin receptor 3 (Mus musculus) (P33033 whole entry): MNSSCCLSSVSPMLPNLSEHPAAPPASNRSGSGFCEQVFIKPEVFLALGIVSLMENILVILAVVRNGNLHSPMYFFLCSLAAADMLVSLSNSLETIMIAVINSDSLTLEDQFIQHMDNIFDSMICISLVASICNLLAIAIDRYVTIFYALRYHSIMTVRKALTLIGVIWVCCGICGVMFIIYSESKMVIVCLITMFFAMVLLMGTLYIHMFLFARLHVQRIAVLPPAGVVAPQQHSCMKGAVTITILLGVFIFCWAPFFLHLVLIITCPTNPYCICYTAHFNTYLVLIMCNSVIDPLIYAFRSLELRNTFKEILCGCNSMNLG
T1 sequence (P33033 whole entry): as above
Sequence of Melanocortin receptor 5 (P41149 whole entry): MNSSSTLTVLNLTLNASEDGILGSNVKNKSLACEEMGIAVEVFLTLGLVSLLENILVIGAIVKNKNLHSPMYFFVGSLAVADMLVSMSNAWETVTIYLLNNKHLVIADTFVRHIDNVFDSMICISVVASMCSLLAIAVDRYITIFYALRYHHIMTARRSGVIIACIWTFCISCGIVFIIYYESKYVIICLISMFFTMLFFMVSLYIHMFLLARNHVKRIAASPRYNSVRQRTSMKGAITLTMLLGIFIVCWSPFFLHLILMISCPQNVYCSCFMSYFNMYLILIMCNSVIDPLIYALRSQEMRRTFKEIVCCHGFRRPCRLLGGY
Sequence of Melanocortin receptor 5 (Mus musculus) (P41149 whole entry): as above

On to `CC(=O)N[C@@H](Cc1cnc[nH]1)C(=O)N[C@H](Cc1ccc(Cl)c(Cl)c1)C(=O)N[C@@H](CCCN=C(N)N)C(=O)N[C@@H](Cc1c[nH]c2ccccc12)C(N)=O`, for which, on Melanocortin receptor 3 [1], the pKi (usually the negative decadic logarithm of the Ki, by convention in mol/L) is 6.59 and the Kb was 38 nM.

Regarding `CC(=O)N[C@@H](Cc1cnc[nH]1)C(=O)N[C@H](Cc1ccc(C(C)(C)C)cc1)C(=O)N[C@@H](CCCNC(=N)N)C(=O)N[C@@H](Cc1c[nH]c2ccccc12)C(N)=O`, the outcome in test [2] and in test [3] was inactive.

Consider `CC(=O)N[C@@H](Cc1cnc[nH]1)C(=O)N[C@H](Cc1ccccc1)C(=O)N[C@@H](CCCNC(=N)N)C(=O)N[C@@H](Cc1c[nH]c2ccccc12)C(N)=O`, for which the fold change (FC) in [4], in [5], in test [6] and in test [7] was 1 in each case.

Regarding `CC(=O)N[C@@H](Cc1cnc[nH]1)C(=O)N[C@H](Cc1ccc(F)cc1)C(=O)N[C@@H](CCCNC(=N)N)C(=O)N[C@@H](Cc1c[nH]c2ccccc12)C(N)=O`, the fold change (FC) in [4] and in test [6] was -2 throughout. The Ratio EC50 in the test filed under Mus musculus [8] and in the test listed under Mus musculus [9] was 200 each time.

As for `CC(=O)N[C@@H](Cc1cnc[nH]1)C(=O)N[C@H](Cc1ccccc1)C(=O)N[C@@H](CCCN=C(N)N)C(=O)N[C@@H](Cc1c[nH]c2ccccc12)C(N)=O`, the pEC50 (usually the negative decadic logarithm of the EC50, by convention in mol/L) on Melanocortin receptor 5 is 8.49; at Melanocortin receptor 4 [10] it was 8.64. Further, the Kb at Melanocortin receptor 4 [11] is 5.01 nM.

Regarding `CC(=O)N[C@@H](Cc1cnc[nH]1)C(=O)N[C@H](Cc1ccc(F)cc1)C(=O)N[C@@H](CCCN=C(N)N)C(=O)N[C@@H](Cc1c[nH]c2ccccc12)C(N)=O`, the pEC50 in test [12] is 7.27.

For `CC(=O)N[C@@H](Cc1cnc[nH]1)C(=O)N[C@H](Cc1ccc(C(=O)c2ccccc2)cc1)C(=O)N[C@@H](CCCNC(=N)N)C(=O)N[C@@H](Cc1c[nH]c2ccccc12)C(N)=O`, the pEC50 was 7.29 on Melanocortin receptor 5, 7.20 on Melanocortin receptor 4 [10] and 6.74 in test [12].

Regarding `CC(=O)N[C@@H](Cc1cnc[nH]1)C(=O)N[C@H](Cc1ccc(O)cc1)C(=O)N[C@@H](CCCNC(=N)N)C(=O)N[C@@H](Cc1c[nH]c2ccccc12)C(N)=O`, the fold change (FC) came out at 99 in test [4], 223 in test [5], 23 in test [6] and 171 in test [7]. The pEC50 was 6.14 on Melanocortin receptor 5, 6.41 on Melanocortin receptor 4 [10], 4.90 on Melanocortin receptor 3 [13] and 5.59 in test [12].

In the case of `CC(=O)N[C@H](Cc1cnc[nH]1)C(=O)NC(Cc1ccc2ccccc2c1)C(=O)N[C@@H](CCCNC(=N)N)C(=O)N[C@@H](Cc1c[nH]c2ccccc12)C(N)=O` (stereo in doubt), the pKi at Melanocortin receptor 3 [1] is 5.30.

`CC(=O)N[C@@H](Cc1cnc[nH]1)C(=O)N[C@H](Cc1ccc(N)cc1)C(=O)N[C@@H](CCCN=C(N)N)C(=O)N[C@@H](Cc1c[nH]c2ccccc12)C(N)=O`: the pEC50 at Melanocortin receptor 5 is 6.65.

As for `CC(=O)N[C@@H](Cc1cnc[nH]1)C(=O)N[C@H](Cc1ccc(C(F)(F)F)cc1)C(=O)N[C@@H](CCCNC(=N)N)C(=O)N[C@@H](Cc1c[nH]c2ccccc12)C(N)=O`, at Melanocortin receptor 3 [1], the pKi was 5.21 and the Kb was 162 nM.

On to `CC(=O)N[C@@H](Cc1cnc[nH]1)C(=O)N[C@H](Cc1ccc(Br)cc1)C(=O)N[C@@H](CCCNC(=N)N)C(=O)N[C@@H](Cc1c[nH]c2ccccc12)C(N)=O`, for which, on Melanocortin receptor 3 [1], the pKi was 6.46 and the Kb is 28.8 nM.

`CC(=O)N[C@@H](Cc1cnc[nH]1)C(=O)N[C@H](Cc1ccc(C#N)cc1)C(=O)N[C@@H](CCCNC(=N)N)C(=O)N[C@@H](Cc1c[nH]c2ccccc12)C(N)=O`: in [5], the fold change (FC) stood at 1. This molecule gave a pEC50 at Melanocortin receptor 4 [10] of 8.55.

Regarding `CC(=O)N[C@@H](Cc1cnc[nH]1)C(=O)N[C@H](Cc1ccc(Cl)cc1)C(=O)N[C@@H](CCCNC(=N)N)C(=O)N[C@@H](Cc1c[nH]c2ccccc12)C(N)=O`, the fold change (FC) in test [5] was -2. In addition, the Ratio EC50 in the test listed under Mus musculus [8] and in the test filed under Mus musculus [9] was 200 throughout.

For the molecule `CC(=O)N[C@@H](Cc1cnc[nH]1)C(=O)N[C@H](Cc1ccc(N)cc1)C(=O)N[C@@H](CCCNC(=N)N)C(=O)N[C@@H](Cc1c[nH]c2ccccc12)C(N)=O`, the fold change (FC) came out at 130 in test [4], 69 in test [5], 21 in test [6] and 96 in [7].

Turning to `CC(=O)N[C@@H](Cc1cnc[nH]1)C(=O)N[C@H](Cc1ccc([N+](=O)[O-])cc1)C(=O)N[C@@H](CCCNC(=N)N)C(=O)N[C@@H](Cc1c[nH]c2ccccc12)C(N)=O`, the fold change (FC) in [4] came to 5.

For `CC(=O)N[C@@H](Cc1cnc[nH]1)C(=O)N[C@H](Cc1ccc(Cl)c(Cl)c1)C(=O)N[C@@H](CCCNC(=N)N)C(=O)N[C@@H](Cc1c[nH]c2ccccc12)C(N)=O`, the fold change (FC) in test [6] was found to be 1.

On to `CC(=O)N[C@@H](Cc1cnc[nH]1)C(=O)N[C@H](Cc1cccc(Cl)c1)C(=O)N[C@@H](CCCNC(=N)N)C(=O)N[C@@H](Cc1c[nH]c2ccccc12)C(N)=O`, for which the Ratio EC50 in the test filed under Mus musculus [9] was 140.

For `CC(=O)N[C@@H](Cc1cnc[nH]1)C(=O)N[C@H](Cc1ccc(C)cc1)C(=O)N[C@@H](CCCNC(=N)N)C(=O)N[C@@H](Cc1c[nH]c2ccccc12)C(N)=O`, the fold change (FC) in test [5] and in test [7] was 2 each time.
